NSD2 inh: NSD2 histone methyltransferase inhibitors, primary screen, biochemical, AlphaScreen, single concentration, set 2. 0.54% of 310,000 active. NSD2 peptide methylation, 120 min. inhibition, % at 12.5 µM. Histone-lysine N-methyltransferase NSD2 (Homo sapiens), O96028; in the data active = inhibition above about 50%
Target sequence (O96028 whole entry, looked up): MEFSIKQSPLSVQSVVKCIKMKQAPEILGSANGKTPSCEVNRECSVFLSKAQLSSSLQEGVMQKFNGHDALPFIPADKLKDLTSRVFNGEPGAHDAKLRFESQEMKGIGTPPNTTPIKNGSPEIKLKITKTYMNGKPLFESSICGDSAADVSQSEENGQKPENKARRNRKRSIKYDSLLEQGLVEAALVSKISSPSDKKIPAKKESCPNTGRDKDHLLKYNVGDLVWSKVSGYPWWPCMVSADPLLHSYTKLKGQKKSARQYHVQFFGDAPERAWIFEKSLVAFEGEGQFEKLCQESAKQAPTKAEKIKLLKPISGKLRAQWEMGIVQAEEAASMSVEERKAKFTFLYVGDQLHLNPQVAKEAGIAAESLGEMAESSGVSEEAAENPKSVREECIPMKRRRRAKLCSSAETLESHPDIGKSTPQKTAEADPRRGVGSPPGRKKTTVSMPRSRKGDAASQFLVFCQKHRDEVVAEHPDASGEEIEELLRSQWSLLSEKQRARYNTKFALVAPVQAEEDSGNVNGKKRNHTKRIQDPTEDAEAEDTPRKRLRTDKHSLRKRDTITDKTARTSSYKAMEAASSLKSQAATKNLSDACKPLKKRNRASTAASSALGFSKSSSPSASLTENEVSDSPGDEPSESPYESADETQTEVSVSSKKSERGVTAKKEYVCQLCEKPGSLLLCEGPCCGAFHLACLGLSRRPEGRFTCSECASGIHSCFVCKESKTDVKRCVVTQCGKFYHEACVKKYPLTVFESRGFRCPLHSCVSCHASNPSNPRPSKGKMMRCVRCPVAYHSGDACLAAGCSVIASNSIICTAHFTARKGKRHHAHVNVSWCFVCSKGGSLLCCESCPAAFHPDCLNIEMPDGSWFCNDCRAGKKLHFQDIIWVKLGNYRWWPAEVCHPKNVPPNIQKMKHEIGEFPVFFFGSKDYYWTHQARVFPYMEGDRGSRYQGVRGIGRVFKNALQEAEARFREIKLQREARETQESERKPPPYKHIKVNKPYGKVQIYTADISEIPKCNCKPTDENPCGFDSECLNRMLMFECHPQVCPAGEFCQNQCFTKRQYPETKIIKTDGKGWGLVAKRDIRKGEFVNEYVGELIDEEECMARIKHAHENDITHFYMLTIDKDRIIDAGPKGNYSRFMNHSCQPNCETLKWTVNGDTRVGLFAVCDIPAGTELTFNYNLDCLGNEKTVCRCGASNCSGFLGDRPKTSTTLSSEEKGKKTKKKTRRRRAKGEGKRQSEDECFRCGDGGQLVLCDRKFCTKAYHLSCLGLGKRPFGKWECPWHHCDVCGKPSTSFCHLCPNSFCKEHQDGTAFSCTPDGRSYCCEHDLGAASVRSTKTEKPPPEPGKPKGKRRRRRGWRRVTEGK
Casp6 inh: human caspase-6 inhibitors, primary screen, biochemical, VEID-R110 fluorescence, single point, set 2 | P55212 | purified caspase-6, Z-VEID-R110 cleavage fluorescence | inhibition, % at 12.5 µM | 0.53% of 350,000 active;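 active = mean inhibition across replicates at least about 35%, with every replicate also reaching that limit, limit read from the data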;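 also: 0% = median of neutral control wells and 100% = no fluorescence left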
UHRF1 binding: UHRF1 methylated DNA binding inhibitors, primary screen, counter-screen for MBD2 inhibitor project, biochemical, TR-FRET, human UHRF1, single concentration. inhibition, % at 4.4 µM. 0.75% of 370,000 active. UHRF1 binding to methylated oligo; in the data active = inhibition above about 21%;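 also: UHRF1 SRA domain binding a hemimethylated CpG hairpin DNA probe; 0% = median of test compound wells and 100% = reference inhibitor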
LEDGF integ inh: blockers of LEDGF/p75-dependent integrase strand transfer – biochemical, TR-FRET, high throughput, primary screen | HIV-1 integrase (with human LEDGF/p75) | TR-FRET IN-LEDGF/p75 DNA integration, Eu/Cy5 | inhibition, % at 3.7 µM | 0.64% of 370,000 active | AID 743269, 2014;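 active = inhibition above the screen-wide mean plus 3 SD, cut at about 13% in these data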;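 also: signal is the Cy5 over europium emission ratio at 671 and 618 nm; 0% = plate median of compound wells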
TDP2 inh: human TDP2 enzyme inhibitors, primary screen, biochemical, epi absorbance, recombinant enzyme; T5PNP hydrolysis, p-nitrophenol absorbance 415 nm; inhibition, % at 12.8 µM; 0.34% of 370,000 active;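 active = inhibition above the mean of all tested compounds plus 3 SD, set per campaign, cut at about 25% in these data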;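 also: 0% = DMSO with enzyme and 100% = buffer with substrate but no TDP2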
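Evaluation: % inhibition relative to enzyme-containing and enzyme-free wells. Material: recombinant human TDP2. Benchmarks: enzyme-free and DMSO wells. Timing: enzyme reaction with compound for 2 h at 37 °C. Compound dosing: 12.8 µM only. Measured by: p-Nitrophenol epi absorbance. Reagent: T5PNP substrate at 5 mM, a TopII-DNA adduct mimic. Replication: single well per compound.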
MBD2 DNA inh: inhibitors of MBD2 binding to methylated DNA, primary screen, biochemical, TR-FRET, DNA-binding domain, human | Methyl-CpG-binding domain protein 2 (Homo sapiens), Q9UBB5 | MBD2 binding to methylated oligonucleotide | inhibition, % at 4.4 µM | 0.31% of 370,000 active | AID 686964, 2013; in the data active = inhibition above about 13%
IN multimer act: HIV-1 IN multimer formation enhancers, counter-screen for LEDGF/p75 integration inhibitor project, biochemical, TR-FRET. shares compounds with LEDGF integ inh. TR-FRET HIV-1 integrase multimerization. 17% of 2,000 active. activation, % at 7.7 µM; in the data active = activation above about 8.9%
TR-FRET interf: TR-FRET optical interference artefacts, confirmation, artefact control for LEDGF/p75-dependent integration inhibitor project, biochemical, HIV-1 IN multimerization. shares compounds with LEDGF integ inh. TR-FRET optical interference counterscreen. inhibition, % at 7.7 µM. 2,000 tested, under 10 active;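 active = inhibition above the mean over all tested compounds plus 3 SD, which no compound reached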;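 also: 0% = integrase with antibodies and DMSO and 100% = antibodies without integrase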
IN-LEDGF confirm: inhibitors of HIV-1 IN-LEDGF/p75 DNA integration, confirmation, biochemical, TR-FRET | TR-FRET LEDGF/p75-dependent HIV-1 integration | shares compounds with LEDGF integ inh | AID 1053136, 2014 | inhibition, % at 3.7 µM | 36% of 2,000 active; in the data active = inhibition above about 14%
Active calls of the source: *. Hits are enriched below; roughly 1.9% of the tested compounds scored in any of these assays.

Results for C/C(=N\NC(=O)c1cc(-c2ccco2)nc2ccccc12)c1cccnc1 ?
NSD2 inh: 2; Casp6 inh: 5; UHRF1 binding: -2; LEDGF integ inh: 64*; TDP2 inh: -8; MBD2 DNA inh: -3; IN multimer act: 1; TR-FRET interf: -5; IN-LEDGF confirm: 0

How did O=C(Nc1ccccc1)c1ccc2nc(-c3ccco3)c(-c3ccco3)nc2c1 do in these assays?
NSD2 inh: 1; UHRF1 binding: 6; LEDGF integ inh: 17*; TDP2 inh: 3; MBD2 DNA inh: 2; IN multimer act: 4; TR-FRET interf: -20; IN-LEDGF confirm: 43*

Results for CSc1ncccc1C(=O)Nc1ncc(C)s1 ?
NSD2 inh: 4; Casp6 inh: -1; UHRF1 binding: 0; LEDGF integ inh: 0; TDP2 inh: 11; MBD2 DNA inh: 5

How did C[C@@H]1CN([C@H](C)CO)C(=O)Cc2cc(NS(=O)(=O)c3ccc(Cl)cc3)ccc2O[C@H]1CN(C)Cc1ccc2c(c1)OCO2 do in these assays?
Casp6 inh: 1

What do the screens show for `CCCNC(=O)N1CC2(CN(CC3CCOCC3)C2)c2c([nH]c3cc(OC)ccc23)[C@@H]1CO`?
Casp6 inh: -2

How did Cc1cc(Br)cn2c(Cc3cccc(F)c3)c(-c3cccc(Cl)c3)nc12 do in these assays?
Casp6 inh: -2; UHRF1 binding: 4; LEDGF integ inh: 7; TDP2 inh: -11; MBD2 DNA inh: -1

What do the screens show for `CN1CCN(C(=O)C[C@@H]2CC[C@@H]3[C@H](COC[C@H](O)CN3Cc3ccc(Oc4ccccc4)cc3)O2)CC1`?
Casp6 inh: 1

What do the screens show for `Cc1cc2c(cc1C)N1C(=N)/C(=C\c3coc4ccccc4c3=O)C(=O)N=C1S2`?
NSD2 inh: -1

How did Oc1cccc(/C=N/Nc2cc(N3CCOCC3)nc(N3CCOCC3)n2)c1 do in these assays?
NSD2 inh: 23; UHRF1 binding: -1; LEDGF integ inh: 4; TDP2 inh: -2; MBD2 DNA inh: 4

What do the screens show for `C[C@@H]1CN([C@@H](C)CO)C(=O)Cc2cc(NC(=O)Cn3cnnn3)ccc2O[C@H]1CN(C)Cc1ccc(Oc2ccccc2)cc1`?
Casp6 inh: -1

Results for Cn1cc(C(=O)N/N=C/C2=C(N3CCOCC3)C(=C/c3ccc([N+](=O)[O-])cc3)/CC2)ccc1=O ?
Casp6 inh: 5; UHRF1 binding: -3; LEDGF integ inh: 88*; TDP2 inh: 0; MBD2 DNA inh: 5; IN multimer act: -1; TR-FRET interf: 4; IN-LEDGF confirm: -2

Results for Cn1ccnc1SCC(=O)c1cc2ccccc2o1 ?
NSD2 inh: 7; UHRF1 binding: -4; LEDGF integ inh: 25*; TDP2 inh: 10; MBD2 DNA inh: -4; IN multimer act: 7; TR-FRET interf: -25; IN-LEDGF confirm: 7

Compound activity: PubChem, several laboratories
